# Source: PubChem
# Sampled rows, rich in hits. Any-hit rate of the full collection: about 2.5%.
# PRMT1 FP inh: PRMT1 methyltransferase inhibitors, primary screen, biochemical, fluorescence polarization. Protein arginine N-methyltransferase 1 (Homo sapiens), Q99873. recombinant PRMT1, activity-based probe fluorescence polarization. inhibition, % at 2.79 µM. 370,000 compounds, 1.3% hits. AID 652257, 2013;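 active = inhibition above about 21% made by adding two undisclosed values, limit read from the data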
# Target sequence (Q99873 whole entry, looked up): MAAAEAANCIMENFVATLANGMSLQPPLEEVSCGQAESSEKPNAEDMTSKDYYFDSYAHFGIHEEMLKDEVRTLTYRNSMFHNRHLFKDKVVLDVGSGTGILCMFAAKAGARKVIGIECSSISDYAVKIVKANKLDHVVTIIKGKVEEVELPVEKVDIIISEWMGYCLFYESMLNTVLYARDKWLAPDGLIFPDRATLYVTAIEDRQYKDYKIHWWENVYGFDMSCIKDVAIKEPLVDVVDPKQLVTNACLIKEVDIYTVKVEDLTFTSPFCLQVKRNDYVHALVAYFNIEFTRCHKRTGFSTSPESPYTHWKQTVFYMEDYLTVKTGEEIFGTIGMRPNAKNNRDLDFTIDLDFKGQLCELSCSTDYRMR
# PAD4 inh: human PAD4 inhibitors, primary screen, biochemical, fluorescence polarization, 1536-well format | 330,000 compounds, 0.41% hits | recombinant PAD4, RCA probe fluorescence polarization | inhibition, % at 6.36 µM;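 active = percent inhibition above a cutoff equal to the mean of all tested compounds plus 3 SD, cut at about 15% in these data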;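 also: 0% = PAD4 with RCA probe and DMSO and 100% = probe without PAD4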
# TDP2 inh: human TDP2 enzyme inhibitors, primary screen, biochemical, epi absorbance, recombinant enzyme. Tyrosyl-DNA phosphodiesterase 2 (Homo sapiens), O95551. inhibition, % at 12.8 µM. 370,000 compounds, 0.34% hits. T5PNP hydrolysis, p-nitrophenol absorbance 415 nm. AID 720702, 2013;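 active = inhibition above the mean of all tested compounds plus 3 SD, set per campaign, cut at about 25% in these data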;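 also: 0% = DMSO with enzyme and 100% = buffer with substrate but no TDP2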
#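 Test system: human TDP2 enzyme; Input: 120 nM TDP2 per well; Buffer or medium: Mg2+-containing Tris-HCl buffer, pH 7.5; Reagent: 5 mM T5PNP; Dosing: 12.8 µM single point, 1% DMSO; Incubation: reaction 2 h, 37 °C; Detection: p-Nitrophenol epi absorbance; Read-out: % inhibition relative to enzyme-containing and enzyme-free wells; Replicates: single well per compound.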
# GSTO1 counter: inhibitors of recombinant GSTO1, primary screen, counter-screen for RBBP9 inhibitor project, biochemical, fluorescence polarization; activity-based probe fluorescence polarization; inhibition, % at 5.96 µM; 300,000 compounds, 1.1% hits; AID 1974, 2009;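 active = inhibition above the campaign mean inhibition plus 3 SD, cut at about 35% in these data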;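 also: 0% = GSTO1-1 with DMSO and 100% = wells lacking GSTO1-1 enzyme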
# Target sequence (P78417 whole entry, looked up): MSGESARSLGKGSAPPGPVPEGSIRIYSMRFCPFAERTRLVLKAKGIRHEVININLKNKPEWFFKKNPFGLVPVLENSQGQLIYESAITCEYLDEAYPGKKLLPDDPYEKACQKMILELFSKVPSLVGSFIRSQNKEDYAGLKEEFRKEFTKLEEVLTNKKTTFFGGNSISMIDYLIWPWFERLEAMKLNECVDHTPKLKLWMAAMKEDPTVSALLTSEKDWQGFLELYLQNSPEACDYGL
# Fh CTSL1 inh: Fasciola hepatica cathepsin L1 inhibitors, primary screen, counter-screen for PFM18AAP inhibitor project, biochemical, QFRET, fluorogenic peptide substrate; recombinant F. hepatica cathepsin L1, Z-Leu-Arg-MCA fluorescence; inhibition, % at 5.96 µM; AID 1906, 2009; 300,000 compounds, 0.49% hits;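 active = inhibition above the mean of all tested compounds plus 3 SD, set per screening campaign, cut at about 17% in these data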;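 also: 0% = plate median of test compound wells and 100% = 1 µM Z-Phe-Ala-diazomethylketone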
# * marks the source's active call; other numbers are inactive results; x = no result shown.
SMILES,PRMT1 FP inh,PAD4 inh,TDP2 inh,GSTO1 counter,Fh CTSL1 inh
CCN1CCCCC(NC(=O)c2cccc(C(F)(F)F)c2)C1=O (stereo unspecified),3,x,3,x,x
C=CCNC(=O)Nc1ccc2c(c1)[C@]1(CC(=O)N(CC(C)C)C1c1ccccc1)C(=O)N2C (stereo partly specified),3,x,0,x,x
Cn1cc(C(=O)N/N=C/c2ccc([N+](=O)[O-])cc2)c2ccccc21,-1,1,0,-12,1
C/C=C/C=C/C(=O)N1CC[C@]23c4ccccc4N[C@H]4N(C)c5cccc6c5[C@]42CCN([C@H]6C2OC2(C)C)[C@H]13 (stereo partly specified),-4,5,-5,37*,5
CN(C)c1ccc(N=Nc2ccc(S(=O)(=O)O)cc2)c2ccccc12,14,-12,-2,37*,2
CC(C)(C)C(=O)Nc1ccccc1C(=O)N1CCCC1,2,4,8,4,17*
COc1ccc(Oc2c(-c3cccs3)cnn(-c3ccc(C)cc3)c2=O)cc1,2,x,4,x,x
COc1cc(/C=C2/C(=O)N(c3ccccc3)N=C2C)ccc1OS(=O)(=O)c1ccccc1,x,36*,x,36*,-8
Cc1ccc2sc(N(CCCN(C)C)C(=O)CCS(=O)(=O)c3ccccc3)nc2c1C,-2,-1,-14,-8,40*
Cc1cccc(C(=O)NC(=S)NNC(=O)c2ccccc2Cl)c1,8,1,-5,1,-2
O=S(=O)(Nc1nc(-c2sccc2Cl)cs1)c1cc(Cl)ccc1Cl,x,-9,x,40*,-2
COc1cc(C)c(C(=O)Oc2cc(C)c(C(=O)O)c(O)c2)c(O)c1,10,1,8,8,-1
O=C(CSc1c2c(nc3cc(Cl)ccc13)CCCC2)NCc1ccco1,23*,-1,-5,-72,1
COc1ccc(C(=O)CSc2nnc(-c3n[nH]c4c3CCC4)n2N)cc1OC,-1,x,4,x,x
CC1=C[C@]2(C[N+](Cc3ccccc3)=C(N)N2)n2c(=O)n(-c3ccccc3)c(=O)n2C1,1,x,1,x,x
CC1CCC2(CC1)CCN(CCCOC(=O)Nc1cccc(C(F)(F)F)c1)C2=O (stereo unspecified),3,x,3,x,x
Cc1cc(-c2nnc(SCC(=O)Nc3nc(-c4ccccc4)cs3)o2)no1,25*,-6,3,24,1
O=C(Oc1ccc(OC(=O)c2ccncc2)cc1)c1ccncc1,2,-5,-13,35*,1
O=C(NC1CCC1)c1ccc(C#Cc2cccc(F)c2)nc1,-1,x,3,x,x
CCOc1cc(/C=C2\N=C(SCC)SC2=O)cc([N+](=O)[O-])c1OC(C)=O,7,1,6,-6,1
CCOc1ccc(/C=C/C(=O)c2cc(Br)ccc(=O)c2O)cc1,10,0,-6,5,-1
CCOC(=O)C(C(=O)OCC)N(C#N)c1nc(SC)nc(N(C)C)n1,-5,-1,2,-2,86*
COC[C@H]1CCCN1c1cccc2c1S(=O)(=O)N(C1CC1)CC[C@@H](C)O2,4,x,3,x,x
O=C(O)/C=C\C(=O)Nc1ccccc1C#Cc1ccccc1,14,-5,11,-5,14
Cc1onc(-c2ccc(Cl)cc2)c1-c1ccn(S(=O)(=O)c2ccccc2Cl)n1,-2,x,2,x,x
SMILES,PRMT1 FP inh,PAD4 inh,TDP2 inh,GSTO1 counter,Fh CTSL1 inh
O=C(CSc1nc2ccccc2o1)Nc1nc2ccccc2s1,0,-1,-4,-8,-2
O=C(O)CCSc1ccccn1,19,-6,0,7,2
O=C(OCc1ccccc1)c1ccc(NCc2cc(O)ccc2O)cc1,22*,x,0,x,x
O=C1CC(NCCC2=CCCCC2)C(=O)N1c1cccc(Cl)c1Cl (stereo unspecified),x,4,x,10,18*
Cc1ccccc1N1CCN(C(=O)COc2cc(=O)n(C)c3ccccc23)CC1,-2,x,-13,x,x
CCOC(=O)[C@]12CCCCC/C=C\1N(CCc1ccc(Cl)cc1)C(=O)[C@H]2CC(=O)NCc1cccc2ccccc12,-1,x,6,x,x
c1ccc(-c2cccc(CNc3nc(-c4ccccn4)nnc3-c3ccccc3)c2)cc1,0,x,0,x,x
CC(=O)Nc1ccc(S(=O)(=O)NCC(=O)N2CCN(S(=O)(=O)c3cccs3)CC2)cc1,24*,10,-1,x,x
CCOC(=O)CSC1=NC(=O)/C(=C\c2ccc(OC(C)=O)cc2)S1,9,7,6,5,-16
O=C(NCc1ccccc1)/C(=C/c1ccco1)NC(=O)c1ccco1,-1,1,-8,5,28*
CN1Cc2nnn(CC3CCCCC3)c2-c2ccccc2S1(=O)=O,-1,x,-9,x,x
N#CC1=C(N)Oc2cc(N)ccc2C1c1ccc(F)cc1 (stereo unspecified),23*,-2,-10,0,-2
CC(Cl)C(=O)c1c[nH]c2ccccc12 (stereo unspecified),3,4,0,37*,0
C[C@H]1COC2=C1C(=O)C(=O)c1c2ccc2c1CCCC2(C)C,x,-10,x,68*,14
Cc1nnc(SCC2=C(C(=O)O)N3C(=O)C(NC(=O)Cc4ccccc4)C3SC2)s1 (stereo unspecified),25*,-1,0,x,x
NC(=S)N/N=C/c1ccc2cccc(OCc3ccccc3)c2n1,3,14,5,-4,18*
N#Cc1ccc(-c2ccco2)nc1SCc1ccccc1,0,-11,-2,-4,-4
CC(=O)c1c(C)[nH]c(C(=O)OCc2nnc(-c3ccc([N+](=O)[O-])cc3)o2)c1C,24*,4,0,x,x
Cc1ccc(NC(=O)c2sc(Cl)nc2C)c(C)c1,-4,-1,1,4,-1
Cc1cc(C(=O)N2CCCC(N3CCN(c4cccc(Cl)c4)CC3)C2)n(C)n1 (stereo unspecified),0,x,-12,x,x
CC(=O)n1cc(N(C(=O)CCl)c2ccc([N+](=O)[O-])cc2)c2ccccc21,4,19*,18,75*,3
C=CCN1C(=O)[C@@H](CC(=O)NCc2cccc3ccccc23)[C@]2(C(=O)OC)CCCCC=C12,2,x,3,x,x
Cc1cc([N+](=O)[O-])cnc1N1CCOCC1,-3,1,-13,4,6
O=c1cc(/N=C/c2coc3c(ccc4ccccc43)c2=O)[nH]c(=S)[nH]1,-1,-1,-7,42*,6
COc1ccc(-c2cc(=O)oc3cc(OC(C)C(=O)O)ccc23)cc1 (stereo unspecified),-2,-4,0,6,3
